ChEMBL document CHEMBL1133661, “Synthesis and in vitro anti-mycobacterium activity of N-alkyl-1, 2-dihydro-2-thioxo-3-pyridinecarbothioamides. Preliminary toxicity and pharmacokinetic evaluation” (J Med Chem, 2000)
In brackets after ≈: the same amount, converted by molar mass.

Experiments:
[1] = test system: Mycobacterium tuberculosis; assay: In Vitro antimicrobial activity against the Mycobacterium tuberculosis (MT) strain H-37-Rv ATCC; format: functional
Outline: (§1)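 MIC by radiometric broth dilution (BACTEC 460-TB) in 7H12 liquid medium containing 14C-palmitic acid. Growth read as 14CO2 release, recorded as growth index (0–999). Compounds stocked in DMSO; working solutions at 40-fold final concentration made in sterile distilled water. Ethambutol reference. MIC expressed in µg/mL.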

Mycobacterium avium [2] = assay: In Vitro antimicrobial activity against the Mycobacterium avium complex (MAC) strain ATCC 15769; format: functional; outline: as §1
Mycobacterium avium [3] = assay: In Vitro antimicrobial activity against the Mycobacterium avium complex (MAC) Wild type strain AN2; format: functional; outline: as §1
[4] = test system: Mycobacterium tuberculosis; assay: In Vitro antimicrobial activity against the Mycobacterium tuberculosis (MT) Wild type strain MT-1; format: functional; outline: as §1
[5] = test system: Mycobacterium tuberculosis; assay: In Vitro antimicrobial activity against the Mycobacterium tuberculosis (MT) Wild type strain MT-2; format: functional; outline: as §1
Mycobacterium avium [6] = assay: In Vitro antimicrobial activity against the Mycobacterium avium complex (MAC) Wild type strain ISS 486; format: functional; outline: as §1
Mycobacterium avium [7] = assay: In Vitro antimicrobial activity against the Mycobacterium avium complex (MAC) Wild type strain AN3; format: functional; outline: as §1
Mycobacterium avium [8] = assay: In Vitro antimicrobial activity against the Mycobacterium avium complex (MAC) Wild type strain AN1; format: functional; outline: as §1
[9] = Volume of distribution in rats after intravenous administration; format: ADME, organism-based; conditions: rat, in vivo, read-out: Vss
Outline: (§2)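 Male Wistar rats (250-300 g), single 20 mg/kg i.v. dose in poly(ethylene glycol) 400, given through a permanent jugular-vein cannula that also served for blood sampling. Plasma levels measured by GC-MS (electron impact 70 eV; ions 233, 181, 168, 137, 104 monitored). Parameters derived by noncompartmental analysis.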

[10] = Area under curve (AUC) value of the compound; format: ADME; outline: as §2
[11] = Elimination half life value after intravenous administration in rats; format: ADME, organism-based; conditions: rat, in vivo; outline: as §2
[12] = Clearance (CL) value in rats after intravenous administration.; format: ADME, organism-based; conditions: rat, in vivo, read-out: CI; outline: as §2
[13] = Mean residence time (MRT) in rats after intravenous administration.; format: ADME, organism-based; conditions: rat, in vivo; outline: as §2
[14] = Mean residence time (MRT) in rats after intravenous administration; format: ADME, organism-based; conditions: rat, in vivo; outline: as §2
Mycobacterium avium [15] = assay: In Vitro antimicrobial activity against Mycobacterium avium complex (MAC) strain ATCC 15769; format: functional; outline: as §1

Row | Structure (SMILES) | MIC [1] [µg/mL] | MIC (Mycobacterium avium [2]) [µg/mL] | MIC (Mycobacterium avium [3]) [µg/mL] | MIC [4] [µg/mL] | MIC [5] [µg/mL] | MIC (Mycobacterium avium [6]) [µg/mL] | MIC (Mycobacterium avium [7]) [µg/mL] | MIC (Mycobacterium avium [8]) [µg/mL] | Vd [9] [L] | AUC [10] [ng·h/mL] | half-life [11] [min] | clearance [12] [mL/min] | MRT [13] [min] | MRT [14] [min] | MIC (Mycobacterium avium [15]) [µg/mL]
1 | C/N=C(\S)c1cccnc1S | 2 (≈ 10.9 µM) | 4 (≈ 21.7 µM) | 4 (≈ 21.7 µM) | 1 (≈ 5.43 µM) | 1 (≈ 5.43 µM) | 4 (≈ 21.7 µM) | 4 (≈ 21.7 µM) | 8 (≈ 43.4 µM) | – | – | – | – | – | – | –
2 | CC[C@@H](CO)NCCN[C@@H](CC)CO [ETHAMBUTOL] | < 2 | – | 0.5 (≈ 2.45 µM) | < 2 | < 2 | 2 (≈ 9.79 µM) | 2 (≈ 9.79 µM) | 1 (≈ 4.89 µM) | – | – | – | – | – | – | –
3 | CCCCC/N=C(\S)c1cccnc1S | 2 (≈ 8.32 µM) | 1 (≈ 4.16 µM) | 2 (≈ 8.32 µM) | 4 (≈ 16.6 µM) | 4 (≈ 16.6 µM) | 1 (≈ 4.16 µM) | 1 (≈ 4.16 µM) | 1 (≈ 4.16 µM) | – | – | – | – | – | – | –
4 | CCCCCCCC/N=C(\S)c1cccnc1S | 1 (≈ 3.54 µM) | 4 (≈ 14.2 µM) | 4 (≈ 14.2 µM) | 4 (≈ 14.2 µM) | 4 (≈ 14.2 µM) | 8 (≈ 28.3 µM) | 4 (≈ 14.2 µM) | 8 (≈ 28.3 µM) | – | – | – | – | – | – | –
5 | O=c1ssc2ncccc12 | 4 (≈ 23.6 µM) | 2 (≈ 11.8 µM) | – | 8 (≈ 47.3 µM) | 8 (≈ 47.3 µM) | – | – | – | – | – | – | – | – | – | –
6 | OCC/N=C(\S)c1cccnc1S | 2 (≈ 9.33 µM) | 8 (≈ 37.3 µM) | 8 (≈ 37.3 µM) | 4 (≈ 18.7 µM) | 8 (≈ 37.3 µM) | 8 (≈ 37.3 µM) | 4 (≈ 18.7 µM) | 4 (≈ 18.7 µM) | – | – | – | – | – | – | –
7 | CC/N=C(\S)c1cccnc1S | 0.5 (≈ 2.52 µM) | 4 (≈ 20.2 µM) | 8 (≈ 40.3 µM) | 1 (≈ 5.04 µM) | 1 (≈ 5.04 µM) | 4 (≈ 20.2 µM) | 8 (≈ 40.3 µM) | 4 (≈ 20.2 µM) | 0.93 | 18500 | 37.2 | 20 | 47.6 | – | –
8 | S/C(=N\C1CCCCC1)c1cccnc1S | 0.5 (≈ 1.98 µM) | 4 (≈ 15.8 µM) | 4 (≈ 15.8 µM) | 4 (≈ 15.8 µM) | 1 (≈ 3.96 µM) | 4 (≈ 15.8 µM) | 4 (≈ 15.8 µM) | 4 (≈ 15.8 µM) | – | – | – | – | – | – | –
9 | CCCCCCC/N=C(\S)c1cccnc1S | 0.5 (≈ 1.86 µM) | 2 (≈ 7.45 µM) | 4 (≈ 14.9 µM) | 2 (≈ 7.45 µM) | 2 (≈ 7.45 µM) | 4 (≈ 14.9 µM) | 4 (≈ 14.9 µM) | 4 (≈ 14.9 µM) | 1.28 | 8250 | 28 | 50 | – | 28.9 | –
10 | CCCCCCNC(=O)c1cccnc1S | 8 (≈ 33.6 µM) | 8 (≈ 33.6 µM) | – | 8 (≈ 33.6 µM) | 16 (≈ 67.1 µM) | – | – | – | – | – | – | – | – | – | –
11 | CCC/N=C(\S)c1cccnc1S | 2 (≈ 9.42 µM) | 2 (≈ 9.42 µM) | 4 (≈ 18.8 µM) | 4 (≈ 18.8 µM) | 4 (≈ 18.8 µM) | 1 (≈ 4.71 µM) | 2 (≈ 9.42 µM) | 2 (≈ 9.42 µM) | – | – | – | – | – | – | –
12 | CCCCCCCCCC/N=C(\S)c1cccnc1S | 16 (≈ 51.5 µM) | 16 (≈ 51.5 µM) | 32 (≈ 103 µM) | 64 (≈ 206 µM) | 64 (≈ 206 µM) | 32 (≈ 103 µM) | 32 (≈ 103 µM) | 32 (≈ 103 µM) | – | – | – | – | – | – | –
13 | CCCCCCCCCCCCCCCC/N=C(\S)c1cccnc1S | 16 (≈ 40.5 µM) | 8 (≈ 20.3 µM) | 8 (≈ 20.3 µM) | 16 (≈ 40.5 µM) | 32 (≈ 81.1 µM) | 8 (≈ 20.3 µM) | 8 (≈ 20.3 µM) | 8 (≈ 20.3 µM) | – | – | – | – | – | – | –
14 | CCCCCC/N=C(\S)c1cccnc1S | 1 (≈ 3.93 µM) | 1 (≈ 3.93 µM) | 1 (≈ 3.93 µM) | 1 (≈ 3.93 µM) | 2 (≈ 7.86 µM) | 0.5 (≈ 1.97 µM) | 1 (≈ 3.93 µM) | 1 (≈ 3.93 µM) | – | – | – | – | – | – | –
15 | CCCCCCCCCCCCCCCCCC/N=C(\S)c1cccnc1S | 32 (≈ 75.7 µM) | 64 (≈ 151 µM) | 32 (≈ 75.7 µM) | 64 (≈ 151 µM) | 64 (≈ 151 µM) | 32 (≈ 75.7 µM) | 32 (≈ 75.7 µM) | 32 (≈ 75.7 µM) | – | – | – | – | – | – | –
16 | CCCCCCn1sc2ncccc2c1=O | 16 (≈ 67.7 µM) | 16 (≈ 67.7 µM) | – | 8 (≈ 33.8 µM) | 8 (≈ 33.8 µM) | – | – | – | – | – | – | – | – | – | –
17 | CCCC/N=C(\S)c1cccnc1S | 4 (≈ 17.7 µM) | 1 (≈ 4.42 µM) | 4 (≈ 17.7 µM) | 4 (≈ 17.7 µM) | 4 (≈ 17.7 µM) | 2 (≈ 8.84 µM) | 4 (≈ 17.7 µM) | 4 (≈ 17.7 µM) | – | – | – | – | – | – | –
18 | CCCCCCCCC/N=C(\S)c1cccnc1S | 4 (≈ 13.5 µM) | 8 (≈ 27 µM) | 8 (≈ 27 µM) | 16 (≈ 54 µM) | 16 (≈ 54 µM) | 8 (≈ 27 µM) | 8 (≈ 27 µM) | 8 (≈ 27 µM) | – | – | – | – | – | – | –
19 | S=c1ssc2ncccc12 | – | – | – | – | – | – | – | – | – | – | – | – | – | – | 8 (≈ 43.2 µM)
20 | CCCCCC/N=c1\ssc2ncccc12.CCCCCCn1sc2ncccc2c1=S | 4 | 8 | – | 8 | 8 | – | – | – | – | – | – | – | – | – | –
